Usually pIC50 stands for −log10 of the IC50, conventionally taken in molar units.

pIC50: −log10 of the molar value.

Ten compounds from ChEMBL document CHEMBL3596125, “Discovery of substituted 1,4-dihydroquinolines as novel promising class of P-glycoprotein inhibitors: First structure-activity relationships and bioanalytical studies” (Bioorg Med Chem Lett, 2015) can be followed below.

Data set [1] can be described thus: Cellular uptake in mouse T-cell lymphoma assessed as fluorescence ratio at 50 uM by flow cytometric analysis. The format is ADME. The conditions noted are these: in vitro. Summed up: (§1)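 Cells are the parental mouse T-lymphoma line and its subline transfected retrovirally with human P-gp, which is maintained under colchicine selection. The fluorescent test compound is added at 50 or 100 µM. Intrinsic compound fluorescence taken up by the cells is read by flow cytometry. The ratio relates the uptake in the P-gp-expressing subline to that in the parental line. Values are means of three determinations.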
For orientation: In flow cytometry, cells or beads pass a laser one at a time.

The species entered for data set [2] is Homo sapiens. As to the kind of experiment: Inhibition of human P-gp expressed in mouse T-cell lymphoma assessed as ratio of rhodamine 123 uptake in P-gp expressing cells to rhodamine 123 uptake in non P-gp expressing cells at 1 uM by flow cytometric analysis relative to control. The data set is classed as cell-based. Summed up:
(§2)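 Rhodamine 123 uptake is read by flow cytometry in the parental mouse T-lymphoma line and in the colchicine-selected subline expressing human P-gp, with or without inhibitor. Fluorescence in each line is first normalized to the untreated control of that line. The FAR value is then calculated as subline fluorescence divided by parental-line fluorescence.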

Data set [3] can be described thus: Cellular uptake in mouse T-cell lymphoma assessed as fluorescence ratio at 100 uM by flow cytometric analysis. The format is ADME. To be noted: in vitro. Summed up:
as §1

Data set [4] is described as follows: Cytotoxicity against mouse T-cell lymphoma assessed as reduction of cell viability after 48 hrs by MTT assay. The procedure, abridged:
(§3)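 MTT viability assay, with formazan formation by mitochondrial dehydrogenases as the read-out. Cells are the parental mouse T-lymphoma line or its retrovirally transfected subline expressing human P-gp, which is kept under colchicine. Cells are incubated with varying concentrations of compound for 24 or 48 h. IC50 is derived from the reduction in viability.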
(Formazan colour is commonly taken as a measure of viable cells.)

Data set [5] is filed under the species Homo sapiens. As to the kind of experiment: Inhibition of human P-gp expressed in mouse T-cell lymphoma assessed as ratio of rhodamine 123 uptake in P-gp expressing cells to rhodamine 123 uptake in non P-gp expressing cells at 10 uM by flow cytometric analysis relative to control. The format is cell-based. The procedure, abridged: as §2
The species entered for data set [6] is Homo sapiens. As to the kind of experiment: Activity at human P-gp expressed in mouse T-cell lymphoma assessed as fluorescence ratio at 50 uM by flow cytometric analysis. The procedure, abridged:
as §1

Data set [7] can be described thus: Cytotoxicity against mouse T-cell lymphoma expressing human P-gp assessed as reduction of cell viability after 24 hrs by MTT assay. The data set is classed as ADME. The procedure, abridged: as §3
Data set [8] in a line: Cytotoxicity against mouse T-cell lymphoma expressing human P-gp assessed as reduction of cell viability after 48 hrs by MTT assay. The data set is classed as ADME. Summed up:
as §3

A short description of data set [9]: Cytotoxicity against mouse T-cell lymphoma assessed as reduction of cell viability after 24 hrs by MTT assay. Summed up:
as §3

For data set [10], the species on record is Homo sapiens. The data set can be described thus: Activity at human P-gp expressed in mouse T-cell lymphoma assessed as fluorescence ratio at 100 uM by flow cytometric analysis. Summed up:
as §1

Consider `CCOC(=O)C1=CN(Cc2ccccc2)c2ccccc2C1c1ccc(OC)c(OC)c1` (stereo unspecified), for which the Ratio in data set [1] was 1.06; in [2], 3.42; in [3] it was 1.07; in data set [5], 12.8; in data set [6] it was 1.06; in data set [10] it was 1.07. Also, the pIC50 in [4], in data set [7], in data set [8] and in data set [9] was < 3.80 throughout.
Turning to `CCOC(=O)C1=CN(Cc2cccc(OC)c2)c2ccccc2C1c1cccc(OC)c1` (stereo unspecified), the Ratio in [2] stood at 2.26; in data set [5], 9.68.
`CCOC(=O)C1=CN(Cc2ccccc2)c2ccccc2C1c1cccc(OC)c1` (stereo unspecified): the Ratio in data set [1] came out at 1.03; in [2], 1.55; in [3], 0.99; in [5], 7.43; in data set [6], 1.03; in [10], 0.99. Also, the pIC50 in data set [4], in data set [7], in data set [8] and in data set [9] was < 3.80 each time.
Consider `CCOC(=O)C1=CN(Cc2cccc(OC)c2)c2ccccc2C1c1ccc(OC)cc1` (stereo unspecified), for which the Ratio in data set [2] came to 2.23; in data set [5], 9.95.
With `CCOC(=O)C1=CN(Cc2ccccc2)c2ccccc2C1c1ccc(OC)cc1` (stereo unspecified), the Ratio in data set [2] was 1.27; in [5] it was 5.52.
For `CCOC(=O)C1=CN(Cc2ccc(OC)cc2)c2ccccc2C1c1cccc(OC)c1` (stereo unspecified), in that order: 2.03 and 10.3.
On the same counts, the results for `CCOC(=O)C1=CN(Cc2ccc(OC)cc2)c2ccccc2C1c1ccc(OC)cc1` (stereo unspecified) are 2.55 and 12.4.
As to `CCOC(=O)C1=CN(Cc2ccccc2)c2ccccc2C1c1cc(OC)cc(OC)c1` (stereo unspecified), the figures for the Ratio in data set [2] and in data set [5] were 2.96 and 10.5, respectively.
For `CCOC(=O)C1=CN(Cc2ccccc2)c2ccccc2C1c1ccccc1` (stereo unspecified), in that order: 0.79 and 2.86.
For `COc1ccc(CCN(C)CCCC(C#N)(c2ccc(OC)c(OC)c2)C(C)C)cc1OC` (stereo unspecified), in that order: 1.46 and 4.98.
